A short description of test [1]: Y181C/WTIIIB ratio of the compound. It is filed as functional. In a few lines: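 Fold resistance, given as the EC₅₀ against Y181C mutant HIV-1 divided by the EC₅₀ against wild-type IIIB. Each EC₅₀ is the dose giving 50% protection of MT-4 cells from virus-induced cytopathicity, read by MTT.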
In test [2] the test system is MT4. As to the kind of experiment: Anti-HIV-1 activity against WTIIIB HIV-1 strain in MT-4 cells. The test is classed as functional, cell-based. The note with it: Homo sapiens.
In test [3] the test system is MT4. The test can be described thus: Anti-HIV-1 activity against Y181C HIV-1 strain in MT-4 cells. The note with it: Homo sapiens. The test is classed as functional, cell-based.
The subject of test [4] is Human immunodeficiency virus 1. The test can be described thus: Anti-HIV-1 activity determined as dose required to reduce p24 antigen levels. The test is classed as functional.
The test system of test [5] is Human immunodeficiency virus 1. As to the kind of experiment: Effective concentration against HIV-1 induced cytopathogenicity in MT-4 cells. It is filed as functional, organism-based, MT4. The note with it: Human immunodeficiency virus 1, MT4. An outline of the steps:
(§1)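 MT-4 cells (1 × 10⁴/well) incubated with serial compound dilutions (200 mM DMSO stock diluted in medium), with or without HIV-1 IIIB (100 CCID₅₀/well), 4 days at 37 °C in RPMI 1640 with 10% FCS. Viable cells counted by MTT. CC₅₀ from mock-infected cells and EC₅₀ as 50% protection from virus-induced cytopathicity, run in parallel. Mean of at least two experiments.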

The subject of test [6] is MT4. As to the kind of experiment: CC50/EC50 ratio of the compound. It is filed as functional. An outline of the steps:
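Selectivity index, calculated as CC₅₀/EC₅₀. Both values come from the parallel MTT readout in mock-infected and HIV-1 IIIB-infected MT-4 cells (4-day incubation at 37 °C).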

The test system of test [7] is MT4. The test can be described thus: Cytotoxicity against MT-4 cells. The test is classed as functional, Homo sapiens. The note with it: Homo sapiens, MT4. In a few lines: as §1
Test [8] deals with Human immunodeficiency virus type 1 reverse transcriptase (Human immunodeficiency virus 1, UniProt Q72547). As to the kind of experiment: Inhibitory activity against HIV-1 recombinant reverse transcriptase.

A value given as a limit tells only on which side of the number the result lay.

A word on the EC50: it is the midpoint of the concentration-response curve. Take `O=C1Nc2ccc(Cl)cc2[C@@](C#CC2CC2)(C(F)(F)F)O1` [EFAVIRENZ]: the Fold resistance in test [1] was 6. In addition, the EC50 came out at 4 nM in the test with MT4 [2] and 25 nM in the test on MT4 [3].
As a reminder, the EC90 is the point of the concentration-response curve where the effect stands at 90%. A lower EC90 goes with greater potency. What is called EC99 is the concentration at which the effect reaches the 99% level. On to `Cc1c(Cc2c(F)cccc2F)nc(SC2CCCC2)[nH]c1=O`, for which the Fold resistance in test [1] is 30. In test [4], it took 40 nM to reach the 90% level (EC90), the 99% effect level (EC99) was put at 0.075 µM and the EC99.9 was 0.15 µM. Besides, in the test with MT4 [2], the EC50 stood at 40 nM. Also, in test [5], the EC50 amounted to 80 nM. Moreover, in the test on MT4 [3], the response was half-maximal at 1200 nM (EC50). In the test on MT4 [6], the Selectivity index is over 2500.
Broadly, the CC50 is the concentration at which the toxic effect on the cells reaches its halfway point. As a reminder, the IC50 is the concentration that gives 50% inhibition. For `CSc1nc(O)c(C)c(C(C)c2c(F)cccc2F)n1` (stereo not given), the Fold resistance in test [1] is over 270. In the test with MT4 [7], this compound showed a CC50 of over 200 µM. Moreover, the concentration for a half-maximal effect (EC50) in the test on MT4 [2] was 37 nM; in test [5] it was 40 nM; with MT4 [3], over 10000 nM. In addition, the IC50 in test [8] stood at 20 nM. The Selectivity index with MT4 [6] is listed as over 5000.
Consider `CCC(C)Sc1nc(O)c(C)c(C(C)c2c(F)cccc2F)n1` (stereo not given), for which the Fold resistance in test [1] came out at 15. Also, the CC50 in the test on MT4 [7] was over 200 µM. In addition, the EC50 is 20 nM in the test with MT4 [2], 30 nM in test [5] and 300 nM with MT4 [3]. Further, the IC50 in test [8] amounted to 20 nM. Moreover, the Selectivity index in the test on MT4 [6] was 6666.
